Reference: ChEMBL document CHEMBL4014332, “Multitargeted Imidazoles: Potential Therapeutic Leads for Alzheimer's and Other Neurodegenerative Diseases” (J Med Chem, 2017)

Key:
[1] = species on record: Rattus norvegicus; assay: Inhibition of 5-LOX-mediated LTB4 production in arachidonic acid-stimulated RBL1 cells at 10 uM preincubated for 2 hrs followed by A23187 induction for 15 mins by LC/MS/MS analysis relative to control
Outline: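 RBL-1 cells grown in RPMI/10% FBS, plated 9 × 10⁵ cells/well, held 2 h at 37 °C, then given compound for 2 h (screen at 10 μM, then concentration–response in triplicate). Stimulation was 12 μM A23187 for 15 min. Supernatants were extracted with MeOH/0.01% BHT and LTB₄ quantified by UPLC-MS/MS in negative ion mode.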

[2] = Change in total alpha-tubulin levels in human QBI293 cells at 1 uM after 4 hrs by ELISA relative to control; conditions: qbi293, 4 h

Row | inhibition [1] | FC [2] | Compound | Activity [2]
1 | 26% |  | Cc1nc(Cl)c(-c2c(F)cc(F)cc2F)n1-c1ccc(Cl)nc1 | Non-Toxic
2 | 90% |  | Fc1cccc(F)c1-c1c(Cl)nc(Cl)n1-c1ccc(Cl)cc1 | Non-Toxic
3 | 81% |  | Fc1cccc(F)c1-c1c(Cl)nc(Cl)n1-c1ccc(OC(F)(F)F)cc1 | Non-Toxic
4 | 84% |  | Cc1cc(F)c(-c2cncn2-c2ccc(Cl)cc2)c(F)c1 | Non-Toxic
5 | 21% |  | Fc1cccc(F)c1-c1c(Cl)nc(Cl)n1-c1ccccc1Cl | Non-Toxic
6 | 88% | 0.8 | Fc1ccc(Cl)c(F)c1-c1cnc(Cl)n1-c1ccc(Cl)cc1 | 
7 | < 10% |  | COc1ccc(-c2cncn2-c2ccc(Cl)cc2)cc1 | Non-Toxic
8 | 78% |  | COc1ccc(F)c(-c2cncn2-c2ccc(Cl)cc2)c1F | Non-Toxic
9 | 42% |  | Cc1nc(Cl)n(-c2ccc(Cl)cc2)c1-c1c(F)cccc1F | Non-Toxic
10 | 85% |  | Fc1ccc(F)c(-c2c(Cl)ncn2-c2ccc(OC(F)(F)F)cc2)c1F | Non-Toxic
11 | < 10% |  | Clc1ccc(-n2c(Cl)nc(Cl)c2-c2ccccc2)cc1 | Non-Toxic
12 | 68% | 0.6 | COc1ccc(F)c(-c2cnc(Cl)n2-c2ccc(Cl)cc2)c1F | 
13 | 63% | 0.7 | Cc1cc(F)c(-c2c(Cl)nc(Cl)n2-c2ccc(Cl)cc2)c(F)c1 | 
14 | < 10% |  | Cc1nc(Cl)c(-c2c(F)cc(F)cc2F)n1-c1ccc(Cl)cc1 | Non-Toxic
15 | 61% |  | Fc1cc(F)c(-c2cnc(Cl)n2-c2ccc(Cl)cc2)c(F)c1 | Non-Toxic
16 | 78% |  | Fc1cccc(F)c1-c1c(Cl)ncn1-c1ccc(OC(F)(F)F)cc1 | Non-Toxic
17 | 44% |  | Cc1ncn(-c2ccc(Cl)cc2)c1-c1c(F)cccc1F | Non-Toxic

Row | inhibition [1] | FC [2] | Compound | Activity [2]
18 | 69% |  | Fc1ccc(F)c(-c2c(Cl)ncn2-c2ccc(Cl)cc2)c1 | Non-Toxic
19 | 25% |  | COc1ccc(-n2cncc2-c2c(F)cc(F)cc2F)cc1 | Non-Toxic
20 | 49% |  | Fc1cc(Cl)ccc1-n1c(-c2c(F)cccc2F)cnc1Cl | Non-Toxic
21 | 56% |  | Fc1ccc(F)c(-c2c(Cl)nc(Cl)n2-c2ccc(OC(F)(F)F)cc2)c1F | Non-Toxic
22 | 48% |  | Fc1cc(F)c(-c2c(Cl)nc(Cl)n2-c2ccc(Cl)cc2)c(F)c1 | Non-Toxic
23 | 51% |  | Cc1nc(C)n(-c2ccc(Cl)cc2)c1-c1c(F)ccc(Cl)c1F | Non-Toxic
24 | < 10% |  | Fc1cccc(F)c1-c1cncn1-c1ccccc1 | Non-Toxic
25 | < 10% |  | COc1ccc(-c2c(Cl)ncn2-c2ccc(Cl)cc2)cc1 | Non-Toxic
26 | 80% |  | Fc1ccc(F)c(-c2cnc(Cl)n2-c2ccc(OC(F)(F)F)cc2)c1F | Non-Toxic
27 | 58% |  | Fc1cc(-n2c(-c3c(F)ccc(F)c3F)cnc2Cl)ccc1Cl | Non-Toxic
28 | 14% |  | Fc1cc(Cl)ccc1-n1cnc(Cl)c1-c1c(F)cccc1F | Non-Toxic
29 | 91% | 0.8 | COc1ccc(F)c(-c2c(Cl)ncn2-c2ccc(Cl)cc2)c1F | 
30 | < 10% | 0.8 | Fc1cc(F)c(-c2c(Cl)ncn2-c2ccc(Cl)nc2)c(F)c1 | 
31 | 59% |  | Fc1ccc(-c2c(Cl)ncn2-c2ccc(Cl)cc2)cc1 | Non-Toxic
32 | 61% |  | Fc1cccc(F)c1-c1cnc(Cl)n1-c1ccc(OC(F)(F)F)cc1 | Non-Toxic
33 | 45% | 0.9 | Cc1ncc(-c2c(F)ccc(F)c2F)n1-c1ccc(Cl)cc1 | 
34 | < 10% |  | Fc1cccc(F)c1-c1cncn1-c1ccccc1Cl | Non-Toxic
